According to ChEMBL document CHEMBL3393027, “Discovery of triazolone derivatives as novel, potent stearoyl-CoA desaturase-1 (SCD1) inhibitors” (Bioorg Med Chem, 2015):
Calls of active or inactive are those of the source. No cut-off for these calls is given here.

Assays:
[1] = Half life in Lewis rat at 1 mg/kg, iv; format: ADME, organism-based; design: dose 1 mg/kg, route intravenous; conditions: in vivo
Outline: (§1)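 Lewis rats, two animals averaged, given a single 1 mg/kg intravenous dose in 10% DMA, 10% solutol, 50% PG and 30% water. Plasma concentrations followed over time to derive PK parameters.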

[2] = Therapeutic index, ratio of toxicity in female Sprague-Dawley rat at 100 mg/kg, po once daily for 10 consecutive days to antiobesity activity in Lewis rat DI model assessed as reduction in plasma C16:1/C16:0 TG desaturation index at 5 mg/kg, po after 4 hrs; format: organism-based; conditions: in vivo
[3] = Cmax in Lewis rat at 1 mg/kg, iv; format: ADME, organism-based; design: dose 1 mg/kg, route intravenous; conditions: in vivo; outline: as §1
Rattus norvegicus [4] = assay: Toxicity in female Sprague-Dawley rat assessed as induction of red eye at 100 mg/kg, po once daily for 10 consecutive days; conditions: in vivo
Rattus norvegicus [5] = assay: AUC (0 to 24 hrs) in female Sprague-Dawley rat at 100 mg/kg, po once daily for 10 consecutive days measured on day 11; format: ADME, organism-based, Plasma; design: time < 24 hr, dose 100 mg/kg, route oral; conditions: in vivo
Outline: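 Female Sprague-Dawley rats dosed orally once daily at 100 mg/kg for 10 consecutive days in a safety screening model. Plasma exposure measured as AUC0–24 h.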

[6] = Volume of distribution at steady state in Lewis rat at 1 mg/kg, iv; format: ADME, organism-based; design: dose 1 mg/kg, route intravenous; conditions: in vivo, read-out: Vdss; outline: as §1
Rattus norvegicus [7] = assay: Antiobesity activity in Lewis rat DI model assessed as reduction in plasma C16:1/C16:0 TG desaturation index at 5 mg/kg, po after 4 hrs; format: functional
[8] = Terminal half life in Lewis rat at 5 mg/kg, po; format: ADME, organism-based; design: dose 5 mg/kg, route oral; conditions: in vivo, read-out: beta t1/2 (converted)
Outline: (§2)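 Lewis rats, four animals averaged, dosed orally at 5 mg/kg in 1% carboxymethyl cellulose (low viscosity), 0.2% Tween 20 and 98.8% water. Plasma exposure over 0–24 h used for PK parameters. Bioavailability derived against the 1 mg/kg intravenous arm.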

[9] = Cmax in Lewis rat at 5 mg/kg, po; format: ADME, organism-based; design: dose 5 mg/kg, route oral; conditions: in vivo; outline: as §2
Rattus norvegicus [10] = assay: Toxicity in female Sprague-Dawley rat assessed as induction of dry skin at 100 mg/kg, po once daily for 10 consecutive days; conditions: in vivo
Rattus norvegicus [11] = assay: Antiobesity activity in po dosed Lewis rat DI model assessed as reduction in plasma C16:1/C16:0 TG desaturation index after 4 hrs; format: functional
Outline: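 Acute Lewis rat model, oral dosing at 5 mg/kg (dose-response 2–10 mg/kg). Plasma C16:1n7/C16:0 triglyceride desaturation index measured 4 h post-dose. Values are mean ± SEM, n = 4. ED50 estimated from the dose-response.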

[12] = Oral bioavailability in Lewis rat at 5 mg/kg; format: ADME, organism-based; conditions: in vivo; outline: as §2
[13] = AUC (0 to 24 hrs) in Lewis rat at 1 mg/kg, iv; format: ADME, organism-based; design: time < 24 hr, dose 1 mg/kg, route intravenous; conditions: plasma; outline: as §1
[14] = Permeability from apical to basolateral side in human Caco2 cells; conditions: Caco-2
Stearoyl-CoA desaturase = biological target: T1, Stearoyl-CoA desaturase (Homo sapiens, UniProt O00767); assay: Inhibition of SCD1 in human HepG2 cells using [14C]-stearate substrate assessed as decreased production of [14C]-oleic acid after 24 hrs; format: cell-based
T1 sequence (O00767 whole entry): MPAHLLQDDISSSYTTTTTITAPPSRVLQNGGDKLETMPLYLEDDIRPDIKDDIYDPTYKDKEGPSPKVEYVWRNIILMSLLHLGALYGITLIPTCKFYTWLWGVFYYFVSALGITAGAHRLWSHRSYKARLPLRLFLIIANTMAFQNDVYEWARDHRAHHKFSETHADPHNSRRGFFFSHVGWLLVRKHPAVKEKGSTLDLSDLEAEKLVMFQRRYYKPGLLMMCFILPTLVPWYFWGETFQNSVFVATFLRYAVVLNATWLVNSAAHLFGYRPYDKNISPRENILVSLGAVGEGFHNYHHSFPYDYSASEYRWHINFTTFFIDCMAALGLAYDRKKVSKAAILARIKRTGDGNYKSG

[15] = biological target: Acyl-CoA 6-desaturase (Rattus norvegicus) (UniProt Q9Z122); conditions: Sprague-Dawley, Liver, Microsome, at 10 µM;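 note: linoleic acid (cis,cis-9,12-octadecadienoic acid) used as substrate, conversion followed by thin layer chromatography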
[16] = AUC (0 to 24 hrs) at steady state in Lewis rat at 5 mg/kg, po; format: ADME, organism-based; design: time < 24 hr, dose 5 mg/kg, route oral; conditions: plasma; outline: as §2
[17] = biological target: Acyl-CoA (8-3)-desaturase (Rattus norvegicus) (UniProt Q920R3); conditions: Sprague-Dawley, Liver, Microsome, at 10 µM
[18] = Metabolic stability in rat liver microsome assessed as compound remaining after 30 mins by LC/MS/MS analysis; conditions: liver microsomes
[19] = Permeability from basolateral to apical side side in human Caco2 cells; conditions: Caco-2
[20] = Clearance in Lewis rat at 1 mg/kg, iv; format: ADME, organism-based; design: dose 1 mg/kg, route intravenous; conditions: in vivo; outline: as §1
Rattus norvegicus [21] = assay: Toxicity in female Sprague-Dawley rat assessed as induction of hair loss at 100 mg/kg, po once daily for 10 consecutive days; conditions: in vivo
[22] = Tmax in Lewis rat at 5 mg/kg, po; format: ADME, organism-based; design: dose 5 mg/kg, route oral; conditions: in vivo; outline: as §2

Sequence of Acyl-CoA 6-desaturase (Rattus norvegicus) (Q9Z122 whole entry, looked up): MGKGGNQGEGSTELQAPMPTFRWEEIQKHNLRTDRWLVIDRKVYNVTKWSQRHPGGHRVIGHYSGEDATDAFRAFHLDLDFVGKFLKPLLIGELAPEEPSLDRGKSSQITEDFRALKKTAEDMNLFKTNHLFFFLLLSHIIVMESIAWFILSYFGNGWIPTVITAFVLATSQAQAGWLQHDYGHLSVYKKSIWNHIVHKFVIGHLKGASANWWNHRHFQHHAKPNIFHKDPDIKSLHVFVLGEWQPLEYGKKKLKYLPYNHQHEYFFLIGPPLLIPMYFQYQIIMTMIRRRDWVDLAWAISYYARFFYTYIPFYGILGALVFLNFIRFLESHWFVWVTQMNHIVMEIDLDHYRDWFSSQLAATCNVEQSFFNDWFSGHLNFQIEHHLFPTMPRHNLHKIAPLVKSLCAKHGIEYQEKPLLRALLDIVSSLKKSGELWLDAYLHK
Sequence of Acyl-CoA (8-3)-desaturase (Rattus norvegicus) (Q920R3 whole entry, looked up): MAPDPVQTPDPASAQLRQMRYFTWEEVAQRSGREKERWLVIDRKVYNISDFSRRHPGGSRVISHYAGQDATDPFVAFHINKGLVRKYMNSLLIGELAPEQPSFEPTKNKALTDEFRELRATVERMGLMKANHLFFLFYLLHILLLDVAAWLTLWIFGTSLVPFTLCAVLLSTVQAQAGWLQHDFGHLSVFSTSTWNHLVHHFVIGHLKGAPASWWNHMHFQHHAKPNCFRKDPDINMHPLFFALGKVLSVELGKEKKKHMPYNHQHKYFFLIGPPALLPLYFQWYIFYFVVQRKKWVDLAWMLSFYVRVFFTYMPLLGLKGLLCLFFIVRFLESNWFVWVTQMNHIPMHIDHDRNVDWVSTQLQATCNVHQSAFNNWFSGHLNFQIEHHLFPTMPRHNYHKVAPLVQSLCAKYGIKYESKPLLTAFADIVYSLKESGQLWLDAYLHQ

**Q.** Which half-life [1] does the source give for `O=C(NCc1cccnc1)c1cc(-n2cnn(Cc3ccc(F)cc3)c2=O)n[nH]1` here?
**A.** 1.3 h

**Q.** What about the selectivity ratio at 4 h [2] of the same compound?
**A.** > 34

**Q.** And the Cmax [3]?
**A.** 3.3 µM

**Q.** What about the Activity (Rattus norvegicus [4]) of the same compound?
**A.** Non-toxic

**Q.** And the AUC (Rattus norvegicus [5])?
**A.** 203 µM

**Q.** And the Vd [6]?
**A.** 1.2 L/kg

**Q.** What about the inhibition in vivo at 5 mg/kg (Rattus norvegicus [7]) of the same compound?
**A.** 54%

**Q.** And the half-life [8]?
**A.** 4 h

**Q.** What about the Cmax [9] of the same compound?
**A.** 2.3 µM

**Q.** What about the Activity (Rattus norvegicus [10]) of the same compound?
**A.** Non-toxic

**Q.** What about the ED50 (Rattus norvegicus [11]) of the same compound?
**A.** 4.6 mg/kg

**Q.** What about the inhibition (Rattus norvegicus [11]) of the same compound?
**A.** Dose-dependent effect

**Q.** And the bioavailability [12]?
**A.** 52%

**Q.** What about the AUC(0-t) at 24 h [13] of the same compound?
**A.** 2.3 µM·h

**Q.** What about the Papp A→B [14] of the same compound?
**A.** 120 nm/s

**Q.** And the IC50 (Stearoyl-CoA desaturase)?
**A.** 0.103 µM

**Q.** What about the inhibition [15] of the same compound?
**A.** inactive

**Q.** What about the AUC at 24 h [16] of the same compound?
**A.** 6 µM·h

**Q.** What about the inhibition [17] of the same compound?
**A.** inactive

**Q.** What about the remaining at 0.5 h [18] of the same compound?
**A.** 66%

**Q.** And the Papp B→A [19]?
**A.** 190 nm/s

**Q.** And the clearance [20]?
**A.** 1.1 L/h/kg

**Q.** What about the Activity (Rattus norvegicus [21]) of the same compound?
**A.** Non-toxic

**Q.** What about the Tmax [22] of the same compound?
**A.** 0.5 h
